Results: PMC6239893 (Nature chemical biology, 2018)

Key:
[1] = system: ai5γ intron with short exons (SE RNA); assay: Radioanalytic self-splicing assay; assay type: biochemical, S. cerevisiae; conditions: relative to lead compound; IC50 and Ki assays
Procedure, shortened: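 Internally ³²P-labelled ai5γ precursor with short exons (2 nM) self-spliced at 30 °C with a range of test compound concentrations. Buffer was 50 mM MOPS pH 7.5, 8 mM MgCl₂, 100 mM KCl. First-order splicing rates were fitted to k_obs = k_max/(1+[I]/K_i) to give K_i. Each determination was repeated 2–4 times; mean ± s.e.m.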

[2] = system: COX1 aI5γ group II intron; assay: Analysis of splicing in S. cerevisiae by qRT-PCR; assay type: cell-based; conditions: S. cerevisiae in YPGE, 4 h; 19 64 μg/mL, 18 32 μg/mL, 12 32 μg/mL, 3 64 μg/mL
[3] = system: S. cerevisiae wild-type (NP40–36a) and intronless (XPM46) strains; assay: S. cerevisiae growth assays, wild-type vs mtDNA intronless strain; assay type: cell-based; conditions: YPGE medium, 64 or 128 μg/mL
Procedure, shortened: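 Wild-type NP40–36a and mtDNA intronless XPM46 strains were grown overnight with shaking to mid-log phase in YPGE at 30 °C. Equal cell numbers were serially diluted 1:5 and plated on YPD or YPGE. Plates held DMSO or test compound at 64 or 128 µg/mL final. Plates grew at 30 °C for 1 day (YPD), 2 days (YPGE with DMSO) or 18 days (YPGE with compound). Done twice.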

[4] = system: ai5γ group II intron (D135 ribozyme); assay: Fluorescent D135 ribozyme cleavage assay; assay type: biochemical, S. cerevisiae; conditions: compared with the parental molecule 7

Row | Compound | In vitro inhibitory activity in SAR (in words) [1] | Splicing of COX1 aI5γ group II intron in vivo (unspliced precursor, qRT-PCR) [2] | further results
1 | COc1ccc(CNC(=O)c2cc(O)c(O)c(O)c2)cc1OC [Compound 10] | substantial loss of activity |  | 
2 | O=C1/C(=C/c2cc(O)cc(O)c2)Oc2cc(O)cc(O)c21 [Compound 3] |  | inactive | 
3 | Cc1ccncc1-c1ccc2oc(C(=O)c3cc(O)c(O)c(O)c3)cc2c1 [Compound 12] |  | inhibit splicing | 
4 | CC(=O)c1ccc(-c2ccc3oc(C(=O)c4cc(O)c(O)c(O)c4)cc3c2)cc1 [Compound 18] |  | inhibit splicing | Growth of intronless strain versus wild-type strain in presence of compound [3]: much more resistant
5 | CCCCNS(=O)(=O)c1ccc(-c2ccc(-c3nc(-c4cc(O)c(O)c(O)c4)cs3)cc2)cc1 [Compound 11] | substantial loss of activity |  | 
6 | O=C(c1cc(O)c(O)c(O)c1)c1cc2ccccc2o1 [Compound 9] |  |  | Increase in in vitro potency [4]: 2 fold
7 | O=C1/C(=C/c2ccc(O)c(O)c2)Oc2cc(O)cc(O)c21 [Compound 2] | inactivated |  | 
